The subject of one experiment is Pseudomonas aeruginosa. As to the kind of experiment: Antimicrobial activity against Pseudomonas aeruginosa at 1000 ppm. Type of experiment: functional, organism-based. In outline: (§1)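 Compound applied at 1000 ppm in DMSO to each bacterial, fungal or oomycete test organism; activity read as the diameter of the growth-inhibition zone in mm.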
The test system of a further experiment is Globisporangium ultimum. As to the kind of experiment: Antimicrobial activity against Pythium ultimum at 1000 ppm. Type of experiment: functional, organism-based. In outline: as §1
A further experiment relates to Aspergillus niger. In words: Antimicrobial activity against Aspergillus niger at 1000 ppm. Type of experiment: functional, organism-based. The procedure, abridged:
as §1

The subject of experiment [1] is Bacillus subtilis. As to the kind of experiment: Antimicrobial activity against Bacillus subtilis at 1000 ppm. Format: functional. Particulars: read-out: IZ. In outline: as §1
In experiment [2] the test system is Fusarium oxysporum. As to the kind of experiment: Antimicrobial activity against Fusarium oxysporum at 1000 ppm. Type of experiment: functional. The following applies: read-out: IZ. In outline:
as §1

Experiment [3] has as its system Saccharomyces cerevisiae. In words: Antimicrobial activity against Saccharomyces cerevisiae at 1000 ppm. Type of experiment: functional. Particulars: read-out: IZ. In outline: as §1
For experiment [4], the system named is Bacillus subtilis. As to the kind of experiment: Antimicrobial activity against Bacillus subtilis at 100 ppm. Type of experiment: functional, organism-based.
The subject of experiment [5] is Fusarium oxysporum. In words: Antimicrobial activity against Fusarium oxysporum at 100 ppm. Format: functional, organism-based.
Experiment [6] relates to Saccharomyces cerevisiae. As to the kind of experiment: Antimicrobial activity against Saccharomyces cerevisiae at 100 ppm. Type of experiment: functional, organism-based.
Experiment [7] relates to Rhizoctonia solani. In words: Antimicrobial activity against Rhizoctonia solani at 1000 ppm. Particulars: read-out: IZ. Type of experiment: functional. The procedure, abridged:
as §1

The subject of experiment [8] is Rhizoctonia solani. In words: Antimicrobial activity against Rhizoctonia solani at 100 ppm. Format: functional. Particulars: read-out: IZ.
Experiment [9] relates to Rhizoctonia solani. As to the kind of experiment: Antimicrobial activity against Rhizoctonia solani at 10 ppm. Type of experiment: functional. Particulars: read-out: IZ.
In experiment [10] the test system is Botrytis cinerea. In words: Antimicrobial activity against Botrytis cinerea at 1000 ppm. Format: functional. Particulars: read-out: IZ. In outline:
as §1

The subject of experiment [11] is Botrytis cinerea. As to the kind of experiment: Antimicrobial activity against Botrytis cinerea at 100 ppm. Type of experiment: functional. The following applies: read-out: IZ.
The subject of experiment [12] is Botrytis cinerea. In words: Antimicrobial activity against Botrytis cinerea at 10 ppm. Format: functional. Particulars: read-out: IZ.

Active and inactive are the calls of the source. No cut-off for these calls is given here.

With `CC(C)=CC[C@@]12CCN(C)[C@@H]1Nc1cc(Br)ccc12` (relative stereo) [FLUSTRAMINE E], the result in the experiment with Pseudomonas aeruginosa, with Globisporangium ultimum, in the experiment on Aspergillus niger, in the experiment with Bacillus subtilis [4], with Fusarium oxysporum [5] and with Saccharomyces cerevisiae [6] was inactive. Also, the zone of inhibition at 1000 ppm in the experiment with Bacillus subtilis [1] was 12 mm; in the experiment with Fusarium oxysporum [2], 10 mm; in the experiment with Saccharomyces cerevisiae [3] it was 14 mm; in the experiment with Rhizoctonia solani [7], 10 mm; in the experiment on Botrytis cinerea [10], 27 mm. In addition, the zone of inhibition at 100 ppm in the experiment with Rhizoctonia solani [8] amounted to 9 mm; in the experiment with Botrytis cinerea [11], 25 mm. Further, the zone of inhibition at 10 ppm stood at 9 mm with Rhizoctonia solani [9] and 21 mm with Botrytis cinerea [12].

For the origin of these results see ChEMBL document CHEMBL1148046, “Marine alkaloids, 15. Two alkaloids, flustramine E and debromoflustramine B, from the marine bryozoan Flustra foliacea” (1994).
